In data set [1] the target is T1, Renin (Homo sapiens, UniProt P00797).
T1 sequence (P00797 whole entry): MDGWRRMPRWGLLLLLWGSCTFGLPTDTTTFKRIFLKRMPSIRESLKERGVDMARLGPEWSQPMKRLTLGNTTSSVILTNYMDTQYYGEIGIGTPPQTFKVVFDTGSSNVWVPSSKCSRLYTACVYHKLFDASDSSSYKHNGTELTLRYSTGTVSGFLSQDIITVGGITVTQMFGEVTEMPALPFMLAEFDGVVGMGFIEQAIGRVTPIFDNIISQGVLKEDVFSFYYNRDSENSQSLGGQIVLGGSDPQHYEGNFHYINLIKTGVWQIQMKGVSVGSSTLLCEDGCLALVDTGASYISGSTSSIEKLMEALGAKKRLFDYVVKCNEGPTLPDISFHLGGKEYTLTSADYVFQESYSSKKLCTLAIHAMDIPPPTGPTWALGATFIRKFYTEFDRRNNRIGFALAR
Nature of the data set: Inhibition of human recombinant renin using fluorescence-quenched (RE(EDANS)IHPFHLVIHTK(Dabcyl)R as substrate incubated for 1 hr prior to substrate addition measured after 1 hr by fluorescence polarization assay.

Data set [2] has as its target T2, Renin (Homo sapiens) (UniProt P00797).
T2 sequence (whole entry): T1 sequence (P00797 whole entry)
Nature of the data set: Inhibition of human recombinant renin using fluorescence-quenched (RE(EDANS)IHPFHLVIHTK(Dabcyl)R as substrate at 100 uM incubated for 1 hr prior to substrate addition measured after 1 hr by fluorescence polarization assay.

For data set [3], the target named is T1, Renin. Briefly: Binding affinity to human recombinant renin by NMR titration analysis.
Data set [4] concerns Rattus norvegicus. Nature of the data set: Antihypertensive activity in po dosed telemetered hypertensive double-transgenic rat model expressing human renin and angiotensinogen assessed as reduction of mean arterial blood pressure. The format is functional, organism-based. As to conditions: Artery. The method in brief:
(§1)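 Telemetered hypertensive double-transgenic rats given a single oral dose (6 or 30 mg/kg); mean arterial blood pressure monitored for maximal reduction from pre-treatment baseline and time to 50% recovery to baseline.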

The test system of data set [5] is Rattus norvegicus. Briefly: Antihypertensive activity in telemetered hypertensive double-transgenic rat model expressing human renin angiotensinogen assessed as time required for 50 % recovery at 30 mg/kg, po. The format is functional. The method in brief:
as §1

The test system of data set [6] is Rattus norvegicus. Nature of the data set: Antihypertensive activity in telemetered hypertensive double-transgenic rat model expressing human renin angiotensinogen assessed as time required for 50 % recovery at 6 mg/kg, po. The format is functional. The method in brief:
as §1

Data set [7] concerns the target T3, Gastricsin (Homo sapiens, UniProt P20142).
T3 sequence (P20142 whole entry): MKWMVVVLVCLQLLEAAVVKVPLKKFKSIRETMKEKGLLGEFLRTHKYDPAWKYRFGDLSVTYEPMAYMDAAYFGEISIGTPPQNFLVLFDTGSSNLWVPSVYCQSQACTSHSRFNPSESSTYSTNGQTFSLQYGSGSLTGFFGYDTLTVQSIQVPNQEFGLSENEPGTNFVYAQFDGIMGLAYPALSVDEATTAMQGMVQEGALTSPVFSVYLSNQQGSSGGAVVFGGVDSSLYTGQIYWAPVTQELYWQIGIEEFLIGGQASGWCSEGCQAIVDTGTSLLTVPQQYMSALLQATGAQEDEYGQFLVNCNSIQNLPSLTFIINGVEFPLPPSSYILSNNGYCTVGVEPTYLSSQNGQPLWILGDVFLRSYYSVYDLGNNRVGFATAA
Briefly: Inhibition of human recombinant pepsin C expressed in Escherichia coli using fluorescence-quenched Dabcyl-E-R-Nle-F-L-S-F-P-EDANS as substrate incubated for 1 hr prior to substrate addition measured after 1 hr by fluorescence polarization assay.

The nature of data set [8]: AUC (0 to 24 hrs) in Sprague-Dawley rat at 6 mg/kg, po by HPLC analysis. To be noted: plasma. The format is ADME, organism-based. Also on record: time < 24 hr, dose 6 mg/kg, route oral. The method in brief:
(§2)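 Fed Sprague–Dawley rats dosed at 2 mg/kg i.v. and 6 mg/kg p.o.; plasma levels followed over 24 h to derive oral AUC(0-24 h), Cmax, t1/2, plasma clearance, Vdss and oral bioavailability.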

Data set [9] is described as follows: Cmax in Sprague-Dawley rat at 6 mg/kg, po by HPLC analysis. The format is ADME, organism-based. Also on record: dose 6 mg/kg, route oral. As to conditions: in vivo. The method in brief:
as §2

Data set [10] has as its system Rattus norvegicus. Briefly: Antihypertensive activity in telemetered hypertensive double-transgenic rat model expressing human renin and angiotensinogen assessed as reduction of mean arterial blood pressure at 6 mg/kg, po. It counts as functional, Artery. The method in brief: as §1
Data set [11] addresses Cytochrome P450 3A4 (Homo sapiens, UniProt P08684). Briefly: Time dependent inhibition of CYP3A4 (unknown origin). The format is ADME. To be noted: TDE = time-dependent effect.
The target in data set [12] is T1, Renin. Nature of the data set: Inhibition of human plasma renin.
Data set [13] is described as follows: Oral bioavailability in Sprague-Dawley rat at 6 mg/kg by HPLC analysis. The format is ADME, organism-based. As to conditions: in vivo. The method in brief: as §2
Data set [14] in a line: Volume of distribution at steady state in Sprague-Dawley rat at 2 mg/kg, iv and 6 mg/kg, po by HPLC analysis. It counts as ADME, organism-based. To be noted: in vivo, read-out: Vdss. The method in brief: as §2
In data set [15] the target is T4, Beta-secretase 2 (Homo sapiens, UniProt Q9Y5Z0).
T4 sequence (Q9Y5Z0 whole entry): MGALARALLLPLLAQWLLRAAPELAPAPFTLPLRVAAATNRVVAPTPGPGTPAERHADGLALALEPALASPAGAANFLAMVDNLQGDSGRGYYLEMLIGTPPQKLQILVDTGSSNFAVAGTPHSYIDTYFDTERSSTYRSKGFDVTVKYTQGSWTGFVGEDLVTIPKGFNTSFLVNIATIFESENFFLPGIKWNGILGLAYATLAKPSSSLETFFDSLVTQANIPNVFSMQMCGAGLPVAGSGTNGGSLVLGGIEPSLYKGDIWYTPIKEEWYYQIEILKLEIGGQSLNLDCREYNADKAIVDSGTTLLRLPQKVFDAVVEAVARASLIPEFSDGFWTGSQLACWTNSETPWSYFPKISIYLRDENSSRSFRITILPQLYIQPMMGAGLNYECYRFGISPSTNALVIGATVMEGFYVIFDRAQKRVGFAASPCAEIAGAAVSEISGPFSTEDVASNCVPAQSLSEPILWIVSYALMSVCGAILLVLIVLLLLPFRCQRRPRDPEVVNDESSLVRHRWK
Nature of the data set: Inhibition of human recombinant BACE2 expressed in baculovirus-infected SF9 cells using fluorescence-quenched RE(EDANS)-EVNLDAEF-K(DABSYL)-R as substrate incubated for 1 hr prior to substrate addition measured after 1 hr by fluorescence polarization assay.

Data set [16] in a line: Half life in Sprague-Dawley rat at 2 mg/kg, iv and 6 mg/kg, po by HPLC analysis. It counts as ADME, organism-based. As to conditions: in vivo. The method in brief:
as §2

The target of data set [17] is T5, Cathepsin E (Homo sapiens, UniProt P14091).
T5 sequence (P14091 whole entry): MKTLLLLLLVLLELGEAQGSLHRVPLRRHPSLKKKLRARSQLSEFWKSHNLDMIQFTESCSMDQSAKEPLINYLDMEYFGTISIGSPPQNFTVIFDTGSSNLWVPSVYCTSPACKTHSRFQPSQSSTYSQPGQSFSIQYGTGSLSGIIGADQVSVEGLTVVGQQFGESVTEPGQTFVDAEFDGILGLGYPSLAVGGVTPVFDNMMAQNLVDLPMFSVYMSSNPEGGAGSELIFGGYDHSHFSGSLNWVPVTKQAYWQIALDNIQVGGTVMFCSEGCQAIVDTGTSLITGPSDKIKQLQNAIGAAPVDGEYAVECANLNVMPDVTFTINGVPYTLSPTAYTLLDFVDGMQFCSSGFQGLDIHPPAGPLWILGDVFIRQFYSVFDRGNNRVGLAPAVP
Nature of the data set: Inhibition of human recombinant cathepsin E expressed in Escherichia coli using fluorescence-quenched Ac-E-D(EDANS)-KPILFFRLG-K(Dabcyl)-E-Amid as substrate incubated for 1 hr prior to substrate addition measured after 1 hr by fluorescence polarization assay.

Data set [18] has as its target Cathepsin D (Homo sapiens, UniProt P07339). Nature of the data set: Inhibition of human recombinant cathepsin D expressed in baculovirus-infected SF9 cells using fluorescence-quenched Ac-E-D(EDANS)-KPILFFRLG-K(Dabcyl)-E-Amid as substrate incubated for 1 hr prior to substrate addition measured after 1 hr by fluorescence polarization assay.
For data set [19], the target named is Beta-secretase 1 (Homo sapiens, UniProt P56817). Briefly: Inhibition of human recombinant BACE1 expressed in baculovirus-infected SF9 cells using fluorescence-quenched RE(EDANS)-EVNLDAEF-K(DABSYL)-R as substrate incubated for 1 hr prior to substrate addition measured after 1 hr by fluorescence polarization assay.
A short description of data set [20]: Plasma clearance in Sprague-Dawley rat at 2 mg/kg, iv and 6 mg/kg, po by HPLC analysis. The format is ADME, organism-based. The method in brief: as §2
Data set [21] in a line: Inhibition of human recombinant pepsin A expressed in Escherichia coli using fluorescence-quenched Dabcyl-E-R-Nle-F-L-S-F-P-EDANS as substrate incubated for 1 hr prior to substrate addition measured after 1 hr by fluorescence polarization assay.
For data set [22], the system named is Rattus norvegicus. Nature of the data set: Antihypertensive activity in telemetered hypertensive double-transgenic rat model expressing human renin and angiotensinogen assessed as reduction of mean arterial blood pressure at 30 mg/kg, po. It counts as functional, Artery. The method in brief:
as §1

Chain of Cathepsin D (P07339 65-162 limits assumed): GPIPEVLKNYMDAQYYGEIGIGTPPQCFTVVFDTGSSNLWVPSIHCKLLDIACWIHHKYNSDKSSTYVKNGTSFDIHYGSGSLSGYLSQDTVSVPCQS
Chain of Cathepsin D (P07339 169-412 limits assumed): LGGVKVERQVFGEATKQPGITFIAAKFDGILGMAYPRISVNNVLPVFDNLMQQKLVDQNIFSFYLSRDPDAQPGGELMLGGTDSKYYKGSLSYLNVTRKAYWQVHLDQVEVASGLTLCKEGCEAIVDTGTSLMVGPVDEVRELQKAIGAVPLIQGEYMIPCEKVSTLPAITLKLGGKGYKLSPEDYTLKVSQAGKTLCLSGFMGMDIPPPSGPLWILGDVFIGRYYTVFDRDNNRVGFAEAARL
Chain of Cytochrome P450 3A4 (P08684 whole entry): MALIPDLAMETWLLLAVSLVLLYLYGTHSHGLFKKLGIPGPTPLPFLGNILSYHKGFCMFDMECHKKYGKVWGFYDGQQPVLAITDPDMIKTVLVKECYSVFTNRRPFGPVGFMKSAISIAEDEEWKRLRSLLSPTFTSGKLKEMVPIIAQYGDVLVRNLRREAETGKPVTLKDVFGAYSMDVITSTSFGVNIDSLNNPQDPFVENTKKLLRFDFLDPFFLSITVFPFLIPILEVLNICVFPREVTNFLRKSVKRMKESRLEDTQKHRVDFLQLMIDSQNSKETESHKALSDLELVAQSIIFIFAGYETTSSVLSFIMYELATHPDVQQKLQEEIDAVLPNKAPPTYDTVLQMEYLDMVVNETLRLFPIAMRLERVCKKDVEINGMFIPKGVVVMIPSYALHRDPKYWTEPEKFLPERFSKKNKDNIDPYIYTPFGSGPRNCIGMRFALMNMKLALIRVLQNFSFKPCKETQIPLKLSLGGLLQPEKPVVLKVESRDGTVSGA
Chain of Beta-secretase 1 (P56817 whole entry): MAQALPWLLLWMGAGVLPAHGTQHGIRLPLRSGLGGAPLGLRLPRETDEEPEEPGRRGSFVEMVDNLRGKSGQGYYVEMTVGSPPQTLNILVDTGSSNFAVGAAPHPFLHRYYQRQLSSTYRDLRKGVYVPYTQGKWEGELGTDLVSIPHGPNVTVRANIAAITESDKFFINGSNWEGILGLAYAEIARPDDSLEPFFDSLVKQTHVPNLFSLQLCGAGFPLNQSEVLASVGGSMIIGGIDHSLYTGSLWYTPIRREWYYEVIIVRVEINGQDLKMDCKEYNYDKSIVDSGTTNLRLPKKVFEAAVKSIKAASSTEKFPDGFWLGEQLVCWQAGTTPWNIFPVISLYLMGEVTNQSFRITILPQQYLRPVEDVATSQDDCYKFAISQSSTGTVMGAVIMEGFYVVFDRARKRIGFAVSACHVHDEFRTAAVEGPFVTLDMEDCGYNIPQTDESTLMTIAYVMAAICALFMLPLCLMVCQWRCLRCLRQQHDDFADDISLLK

For the compound `COCCCCC1(CNC(=O)C2CCCNC2)c2ccccc2Oc2ccccc21` (racemic), the IC50 in data set [1] amounted to 4000 nM.
With `O=C(NCC1c2ccccc2Oc2ccccc21)C1CCCNC1` (racemic), the inhibition in [2] came to 0%.
In the case of `OC(CC1c2ccccc2Sc2ccccc21)CN1CCCC1` (racemic), the Kd in [3] was greater than 500000 nM. The IC50 in data set [1] is greater than 100000 nM.
In the case of `COCCCCC1(CNC(=O)[C@@H]2CNC[C@H](NS(=O)(=O)c3ccc(C)cc3)C2)c2ccccc2Oc2ccccc21` [listing 1 of 2 here], in [4], the Activity entry was “Dose-dependent effect”.
As for `CC(O)CN1CC2c3ccccc3Nc3ccccc3C2C1` (racemic), in data set [3], the Kd is greater than 500000 nM. In data set [1], the IC50 was greater than 100000 nM.
As to `Cc1ccc(S(=O)(=O)N[C@H]2CNC[C@@H](C(=O)NCC(c3ccccc3)c3ccccc3)C2)cc1` (racemic), the IC50 in data set [1] was found to be 1200 nM.
As to `Cc1ccc(S(=O)(=O)N[C@H]2CNC[C@@H](C(=O)NCC3c4ccccc4Oc4ccccc43)C2)cc1` (racemic), the IC50 in data set [1] amounted to 90 nM.
In the case of `COCCCCC1(CNC(=O)[C@@H]2CNC[C@H](NS(=O)(=O)c3ccc(C)cc3)C2)c2ccccc2Oc2ccccc21` [listing 2 of 2 here], the Time is 7.8 h in data set [5] and 3.1 h in [6]. Further, the IC50 is greater than 30000 nM in data set [7]; 3 nM in data set [1]; 25 nM in data set [12]; greater than 30000 nM in data set [15]; greater than 30000 nM in [17]; greater than 30000 nM in data set [18]. The IC50 in data set [19] and in [21] was greater than 30000 nM in each case. In data set [8], the AUC(0-t) at 24 h stood at 0.75 µM·h. In addition, the Cmax in [9] was determined as 222 nM. The results for the Activity in [10] and in data set [22] were 28 mmHg and 58 mmHg, respectively. Moreover, in data set [11], the “inhibition (INH)” value was “tde”. Also, the bioavailability in [13] was determined as 18%. The Vd in data set [14] stood at 5.3 L/kg. Further, the half-life in data set [16] was 2.3 h. The clearance in [20] was 43.3 mL/min/kg.
On to `COCCCCC1(CNC(=O)[C@H]2CNC[C@@H](NS(=O)(=O)c3ccc(C)cc3)C2)c2ccccc2Oc2ccccc21`, for which the IC50 in data set [1] worked out at 500 nM.
In the case of `Cc1ccc(S(=O)(=O)N[C@H]2CNC[C@@H](C(=O)NCC(c3ccccc3)c3ccccc3)C2)cc1`, the half-maximal inhibitory concentration (IC50) in data set [1] was 500 nM.
`COCCCCC1(CNC(=O)[C@@H]2CNC[C@H](NS(=O)(=O)c3ccc(C)cc3)C2)c2ccccc2Oc2ccccc21` (racemic): the IC50 in [1] was 4 nM.
For `Cc1ccc(S(=O)(=O)N[C@@H]2CNC[C@H](C(=O)NCC(c3ccccc3)c3ccccc3)C2)cc1`, the IC50 in data set [1] is greater than 30000 nM.
